Shown are actives, neighbours in structure and some others; about 4.2% of the full set was active somewhere.
CHOP inhibitor = inhibitors of CHOP promoter induction, primary screen, cell-based, unfolded protein response, luciferase reporter; CHO-K1 CHOP-promoter luciferase, tunicamycin-induced, 15-18 h; inhibition, % at 10 µM; 220,000 compounds, 3.8% hits;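 active = compounds that reduced the stress-induced luciferase reporter signal by more than about 70% of percent inhibition, limit read from the data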;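 note: 0% = tunicamycin plus vehicle and 100% = wells without tunicamycin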
XBP1 UPR activ = activators of adaptive XBP1 UPR arm, primary screen, cell-based, CHO-XBP1 luciferase reporter, luminescence, uHTS | AID 463104, 2010 | 330,000 compounds, 0.33% hits | IRE1-XBP1 UPR activation; percent of tunicamycin response, DMSO as zero | activation, % at 20 µM;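 active = versus positive control, 20 µM dose yields 30% or more activation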;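 note: 100% = tunicamycin at 10 µg/mL and 0% = DMSO only wells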
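Assay system: IRE1-XBP1 luciferase reporter CHO line. Input: 1000 cells/well. Buffer or medium: F12 with 10% serum. Doses: 20 µM, 1% DMSO. Times: overnight seeding at 37 °C, 6 h compound treatment at 37 °C. Technique: Steady-Glo luciferase glow luminescence, 10 min after reagent addition.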
TMEM16A act = TMEM16A chloride channel activators or potentiators, primary screen, cell-based, HTS | Anoctamin-1 (Mus musculus), Q8BHY3 | HEK293 TMEM16A/YFP-H148Q/I152L, iodide quench fluorescence; hits give low values | B-score at 10 µM | 340,000 compounds, 0.3% hits;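 active = fluorescence-ratio B-score plate-corrected deviation score at least 3 library SD below zero, with starting fluorescence score within 5 deviations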;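 note: channel opened by trigger with iodide after compound preincubation; score built on the fluorescence ratio of max minus min over baseline; more negative score means more quench and so TMEM16A activation or potentiation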
Target sequence (Q8BHY3 whole entry, looked up): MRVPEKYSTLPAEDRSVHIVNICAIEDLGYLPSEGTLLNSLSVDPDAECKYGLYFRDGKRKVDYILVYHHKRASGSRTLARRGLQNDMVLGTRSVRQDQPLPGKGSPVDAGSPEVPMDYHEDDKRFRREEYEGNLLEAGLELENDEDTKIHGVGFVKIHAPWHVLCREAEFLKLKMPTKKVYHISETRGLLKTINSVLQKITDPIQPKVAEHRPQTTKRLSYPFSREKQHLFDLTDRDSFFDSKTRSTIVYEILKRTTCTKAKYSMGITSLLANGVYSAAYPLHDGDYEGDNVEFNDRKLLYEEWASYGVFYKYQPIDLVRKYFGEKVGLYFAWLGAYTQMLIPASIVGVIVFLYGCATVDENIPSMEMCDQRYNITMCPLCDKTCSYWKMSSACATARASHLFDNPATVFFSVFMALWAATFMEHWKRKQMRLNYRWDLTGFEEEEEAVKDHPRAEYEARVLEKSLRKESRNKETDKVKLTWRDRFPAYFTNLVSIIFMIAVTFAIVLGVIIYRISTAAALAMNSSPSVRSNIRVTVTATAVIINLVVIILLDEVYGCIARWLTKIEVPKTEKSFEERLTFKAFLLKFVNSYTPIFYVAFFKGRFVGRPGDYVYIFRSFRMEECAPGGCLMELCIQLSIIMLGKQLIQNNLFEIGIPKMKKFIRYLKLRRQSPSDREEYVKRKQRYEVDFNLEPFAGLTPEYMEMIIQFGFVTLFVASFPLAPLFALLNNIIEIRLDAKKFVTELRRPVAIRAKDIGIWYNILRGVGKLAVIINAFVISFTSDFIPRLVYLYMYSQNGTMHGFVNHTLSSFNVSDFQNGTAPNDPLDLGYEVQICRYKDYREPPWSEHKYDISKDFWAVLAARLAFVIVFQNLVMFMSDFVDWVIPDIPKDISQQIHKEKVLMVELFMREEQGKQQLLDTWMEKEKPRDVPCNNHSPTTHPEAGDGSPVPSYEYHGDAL
ANO1 block = TMEM16A chloride channel inhibitors, primary screen, cell-based, HTS; Anoctamin-1 (Mus musculus), Q8BHY3; HEK293 TMEM16A/YFP iodide influx fluorescence, ionomycin; normalized B-score (activity score, 25-100; higher = stronger inhibition) at 10 µM; 310,000 compounds, 1.2% hits; AID 588511, 2011;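 active = ratio plate-corrected score three or more library SD toward inhibition, starting fluorescence score within five deviations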;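 note: score derived from kinetic fluorescence span divided by baseline fluorescence per well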
UPR CHOP act = activators of apoptotic CHOP UPR arm, primary screen, cell-based, CHO-CHOP luciferase reporter, luminescence, uHTS; UPR activation; percent of tunicamycin response over DMSO baseline; activation, % at 10 µM; AID 449763, 2010; 330,000 compounds, 0.34% hits;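 active = at 10 µM dose, activation of 40% or more, normalized to positive control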;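 note: 100% = tunicamycin at 10 µg/mL and 0% = DMSO alone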
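System: CHO-CHOP luciferase reporter cell line | Buffer or medium: F12 medium containing 10% fetal bovine serum | Doses: One dose, 10 µM in 0.5% DMSO | Times: 6 h compound exposure at 37 °C after overnight seeding | Signal: Luciferase luminescence | Read-out: % activation vs tunicamycin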
Lipid droplet = inhibitors of hepatocyte lipid droplet formation, primary screen, imaging, high-throughput imaging, BODIPY stain; AML12 mouse hepatocytes, oleate lipid droplets; inhibition, % at 6.5 µM; 240,000 compounds, 0.4% hits;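 active = lipid droplet intensity inhibited by at least 50%, with more than 500 cells counted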
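Assay system: AML12 hepatocytes (mouse); Probe or stimulus: oleic acid at 100 µM to induce lipid droplet formation; Dosing: compound at 6.5 µM only; Schedule: compound with oleate, overnight; Detection: fluorescence imaging, 20x objective, two fields per well; Measure: % inhibition of lipid droplet signal.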
CHOP confirm = retest of CHOP induction inhibitors, confirmation, cell-based. shares compounds with CHOP inhibitor. CHO-CHOP promoter luciferase reporter, tunicamycin-induced, luminescence. inhibition, % at 10 µM. 2,100 compounds, 45% hits. AID 504437, 2011;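 active = mean of three repeat readings of reporter signal inhibition above a set limit, cut at about 70% in these data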;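 note: 0% = tunicamycin plus vehicle and 100% = wells lacking tunicamycin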
Active calls of the source: *; i = inactive; · = not tested or not shown; ! = not active in a repeat.

SMILES	CHOP inhibitor	XBP1 UPR activ	TMEM16A act	ANO1 block	UPR CHOP act	Lipid droplet	CHOP confirm
CC(C)CC(NC(=O)C(NC(=O)C1OC2OC(C)(C)OC2C2OC(C)(C)OC12)C(C)C)C(=O)O (stereo not given)	12	4	i	i	0	0	·
CC(C)Cc1csc(NC(=O)C(C)C)c1C(=O)O	9	0	i	i	0	22	·
O=C(NCC(c1ccco1)N1CCCC1)c1cccc(S(=O)(=O)N2CCOCC2)c1 (stereo not given)	·	1	i	·	0	·	·
Cn1cc(CCC(=O)N2CCCC(N3CCN(c4ccccc4F)CC3)C2)cn1 (stereo not given)	·	-3	i	i	-1	-8	·
CCn1c(C)nc2cc(-c3nnc(-c4c(-c5ccccc5)noc4C)o3)ccc21	102*	17	i	i	6	·	85*
Cc1cccc(NC(=O)C2(c3ccccc3)CC2(Cl)Cl)c1 (stereo not given)	45	1	i	i	0	·	·
COc1ccc(OC)c(CCNC(=O)Cn2sc3nc(C)cc(C)c3c2=O)c1	98*	-4	·	25*	6	·	-2
CC(=O)c1ccc(NC(=O)C(C)Sc2n[nH]c(-c3cccnc3)n2)cc1 (stereo not given)	·	4	i	i	1	-8	·
CC1(NC(=O)Nc2cccc3ccccc23)CCS(=O)(=O)C1 (stereo not given)	·	-6	i	i	0	8	·
Cc1cc(C)cc(-n2c(N)c(C(=O)Nc3c(C)n(C)n(-c4ccccc4)c3=O)c3nc4ccccc4nc32)c1	105*	1	i	i	10	1	39
CCc1ccc(S(=O)(=O)/N=C2\C=C(NS(=O)(=O)c3ccccc3)C(=O)c3ccccc32)cc1	·	5	i	·	2	11	·
O=C(c1cc(COc2ccc3ncccc3c2)on1)N1CCC(O)CC1	22	0	i	i	2	-22	·
COc1cc(OC)cc(C(=O)N[C@H](C(=O)Nc2nc(-c3ccc(OC)c(OC)c3)cs2)C(C)C)c1	101*	8	i	i	0	9	56
O=c1c2ccccc2c(=O)n(Cc2ccccc2)n1Cc1ccccc1	53	-3	i	i	1	-12	·
Cc1ccc(C(=O)NNC(=O)CSc2nnc(C(C)C)n2C)cc1	·	-2	i	i	1	11	·
COc1ccc(C(=O)c2c(C(F)(F)F)oc3c2C(=O)c2ccccc2C3=O)cc1	106*	-3	i	i	-1	-28	117*
COc1ccc(/C=C2\SC(=N)N(c3ccc(F)cc3)C2=O)cc1OC	102*	5	i	i	-1	7	-73
O=C(COC(=O)Cc1c(Cl)cccc1Cl)Nc1ccc(OC(F)(F)F)cc1	109*	-2	i	i	1	10	86*
C=C(CC[C@@H](O)C(C)(C)O)[C@H]1CC[C@]2(C)[C@@H]1CCC1[C@@]3(C)CC[C@H](O)C(C)(C)C3CC[C@]12C (stereo not given in full)	·	2	i	·	0	·	·
CC1=C(C)Cc2c(OC(=O)c3ccccc3)ccc(OC(=O)c3ccccc3)c2C1	40	-3	·	i	0	7	·
CCCC(NCC(O)COc1ccc(-c2ccccc2)cc1)c1ccccc1 (stereo not given)	103*	24	i	i	8	-21	125*
O=C(CSc1nnc(SCc2cccc3ccccc23)s1)N=Nc1c(O)[nH]c2ccccc12	97*	·	·	i	·	-14	15
CC(=O)c1ccc(OCCNS(=O)(=O)c2ccc(-n3cnnn3)c(C)c2)cc1	·	-6	i	i	-1	-9	·
Cc1cc(OCC(=O)NCCc2ccc(Cl)cc2)c2c(C)cc(=O)oc2c1	·	-2	i	i	-2	-7	·
Cc1ccc(NC(=O)Cn2cc(C(=O)C3CC3)c3ccccc32)c(C)c1	·	-6	i	i	-1	17	·
SMILES	CHOP inhibitor	XBP1 UPR activ	TMEM16A act	ANO1 block	UPR CHOP act	Lipid droplet	CHOP confirm
CC(C)(C)NC(=O)COC(=O)c1ccc(Cl)cc1O	2	-1	i	i	3	14	·
Cc1n[nH]c(C)c1CCc1nc2c3ccccc3nc(SCC(=O)Nc3ccccc3F)n2n1	98*	2	i	i	4	7	-16
C=CCn1c(=O)c(C(=O)Nc2ccccc2O)c(O)c2ccccc21	104*	0	i	i	-1	·	-64
COc1ccc(-n2c(N)c(C(=O)NCc3ccco3)c3nc4ccccc4nc32)cc1OC	104*	0	i	i	2	2	34
CC(C)C[C@H](N)c1nnc(S(=O)(=O)Cc2ccc(F)cc2)o1	103*	-8	i	i	17	·	47
CC(C)NC(=O)NC(=O)CSc1nnc(-c2c[nH]c3ccccc23)o1	·	-4	i	i	1	2	·
S=c1[nH]nc(C2CCCCC2)n1/N=C/C=C/c1ccccc1	105*	1	i	i	-1	·	106*
CCCC(=O)N1N=C(c2ccccc2)CC1c1cn(C)c2ccccc12 (stereo not given)	105*	1	i	i	0	-35	9
N=c1ccn2c(n1)OC1[C@@H](O)[C@@H](CO)O[C@H]12 (stereo not given in full)	16	·	·	·	·	·	·
CN(C)S(=O)(=O)c1cccc(NC(=S)NN=C(Cc2ccccc2)Cc2ccccc2)c1	-13	0	i	i	7	18	·
CCC(C)c1ccc(O)c(NC(=O)c2cncc(Br)c2)c1 (stereo not given)	111*	1	i	i	1	-8	82*
Cn1c(O)c(N=NC(=O)C2COc3ccccc3O2)c2ccccc21 (stereo not given)	14	0	i	i	-2	-3	·
O=C(CCl)N(c1ccc(Cl)cc1)c1c[nH]c2ccccc12	·	-7	i	i	-10	-77	119*
O=S(=O)(Nc1ccc(-n2cccc2)cc1)c1ccc(Cl)cc1Cl	102*	2	i	i	1	-29	15

Screening results: PubChem BioAssay, several laboratories
